Laboratory results: ChEMBL document CHEMBL3425497, “Discovery of (R)-1-(3-((2-chloro-4-(((2-hydroxy-2-(8-hydroxy-2-oxo-1,2-dihydroquinolin-5-yl)ethyl)amino)methyl)-5-methoxyphenyl)amino)-3-oxopropyl)piperidin-4-yl [1,1'-biphenyl]-2-ylcarbamate (TD-5959, GSK961081, batefenterol): first-in-class dual pharmacology multivalent muscarinic antagonist and …” (J Med Chem, 2015)
pEC50, pKi: −log10 of the molar value.

What was measured:
[1] = molecular target: T1, Muscarinic acetylcholine receptor M3 (Homo sapiens, UniProt P20309); experiment: Displacement of [3H]NMS from human muscarinic M3 receptor expressing CHO-K1 cells incubated for 60 mins or 6 hrs by liquid scintillation counting; format: cell-based
Target sequence in this assay (P20309 whole entry): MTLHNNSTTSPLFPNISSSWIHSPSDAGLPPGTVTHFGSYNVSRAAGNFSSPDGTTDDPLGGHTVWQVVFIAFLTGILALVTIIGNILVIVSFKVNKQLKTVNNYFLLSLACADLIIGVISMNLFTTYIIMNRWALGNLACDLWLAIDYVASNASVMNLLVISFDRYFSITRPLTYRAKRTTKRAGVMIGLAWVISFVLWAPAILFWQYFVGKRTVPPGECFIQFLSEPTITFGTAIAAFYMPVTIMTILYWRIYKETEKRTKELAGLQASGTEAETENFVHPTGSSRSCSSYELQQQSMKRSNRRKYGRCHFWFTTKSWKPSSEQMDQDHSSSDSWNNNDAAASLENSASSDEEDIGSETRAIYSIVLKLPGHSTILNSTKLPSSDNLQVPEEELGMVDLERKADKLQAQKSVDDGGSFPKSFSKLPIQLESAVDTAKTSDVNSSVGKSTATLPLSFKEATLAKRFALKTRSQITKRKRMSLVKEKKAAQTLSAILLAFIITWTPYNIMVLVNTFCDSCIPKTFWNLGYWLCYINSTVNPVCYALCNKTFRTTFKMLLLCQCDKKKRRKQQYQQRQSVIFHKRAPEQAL

[2] = Apparent permeability across apical to basolateral side in human Caco2 cells using [14C]mannitol at 10 to 100 uM after 30 mins by HPLC-UV analysis; format: ADME, cell-based; details: caco-2, 0.5 h
[3] = Half life in human liver microsomes at 3 uM after 30 mins by HPLC-UV analysis; format: ADME
[4] = Clearance in male Sprague-Dawley rat at 0.25 mg/kg, iv; format: ADME, organism-based; design: dose 0.25 mg/kg, route intravenous; details: in vivo
[5] = Volume of distribution at steady state in male Sprague-Dawley rat at 0.25 mg/kg, iv; format: ADME, organism-based; design: dose 0.25 mg/kg, route intravenous; details: in vivo, read-out: Vdss
[6] = Half life in male Sprague-Dawley rat at 0.25 mg/kg, iv; format: ADME, organism-based; design: dose 0.25 mg/kg, route intravenous; details: in vivo
[7] = Oral bioavailability in male Sprague-Dawley rat at 0.25 mg/kg; format: ADME, organism-based; details: in vivo
CYP2C9 = CYP2C9 (Homo sapiens, UniProt P11712); experiment: Inhibition of CYP2C9 (unknown origin) at 600 nM; format: ADME
Sequence of CYP2C9 (P11712 whole entry): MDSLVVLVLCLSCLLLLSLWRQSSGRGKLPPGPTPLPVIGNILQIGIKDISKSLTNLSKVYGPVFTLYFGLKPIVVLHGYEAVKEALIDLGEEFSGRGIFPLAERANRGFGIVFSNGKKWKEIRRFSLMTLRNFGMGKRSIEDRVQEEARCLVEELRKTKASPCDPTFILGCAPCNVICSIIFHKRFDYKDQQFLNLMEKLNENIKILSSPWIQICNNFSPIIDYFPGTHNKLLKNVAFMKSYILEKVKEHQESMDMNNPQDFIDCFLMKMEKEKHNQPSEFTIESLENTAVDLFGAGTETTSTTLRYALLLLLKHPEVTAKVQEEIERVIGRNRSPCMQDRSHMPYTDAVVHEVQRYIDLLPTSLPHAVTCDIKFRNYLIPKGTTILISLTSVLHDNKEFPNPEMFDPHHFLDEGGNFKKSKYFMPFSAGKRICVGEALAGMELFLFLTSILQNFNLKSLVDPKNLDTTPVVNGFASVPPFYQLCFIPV

CYP2C19 = CYP2C19 (Homo sapiens, UniProt P33261); experiment: Inhibition of CYP2C19 (unknown origin) at 600 nM; format: ADME
Sequence of CYP2C19 (P33261 whole entry): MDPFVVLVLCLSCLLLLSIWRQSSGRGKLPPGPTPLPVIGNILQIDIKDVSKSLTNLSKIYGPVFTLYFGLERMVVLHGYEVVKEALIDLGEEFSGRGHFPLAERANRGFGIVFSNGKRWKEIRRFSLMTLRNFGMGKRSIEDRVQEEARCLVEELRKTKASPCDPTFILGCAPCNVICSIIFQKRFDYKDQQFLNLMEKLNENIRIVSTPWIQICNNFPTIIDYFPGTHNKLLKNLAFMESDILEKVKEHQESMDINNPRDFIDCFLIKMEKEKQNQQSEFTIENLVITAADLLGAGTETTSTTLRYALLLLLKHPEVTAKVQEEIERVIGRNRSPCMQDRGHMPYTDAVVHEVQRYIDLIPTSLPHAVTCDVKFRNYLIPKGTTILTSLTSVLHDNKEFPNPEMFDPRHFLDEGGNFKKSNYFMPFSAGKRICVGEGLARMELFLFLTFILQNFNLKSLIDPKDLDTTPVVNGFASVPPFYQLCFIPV

CYP2D6 = CYP2D6 (Homo sapiens, UniProt P10635); experiment: Inhibition of CYP2D6 (unknown origin) at 600 nM; format: ADME
Sequence of CYP2D6 (P10635 whole entry): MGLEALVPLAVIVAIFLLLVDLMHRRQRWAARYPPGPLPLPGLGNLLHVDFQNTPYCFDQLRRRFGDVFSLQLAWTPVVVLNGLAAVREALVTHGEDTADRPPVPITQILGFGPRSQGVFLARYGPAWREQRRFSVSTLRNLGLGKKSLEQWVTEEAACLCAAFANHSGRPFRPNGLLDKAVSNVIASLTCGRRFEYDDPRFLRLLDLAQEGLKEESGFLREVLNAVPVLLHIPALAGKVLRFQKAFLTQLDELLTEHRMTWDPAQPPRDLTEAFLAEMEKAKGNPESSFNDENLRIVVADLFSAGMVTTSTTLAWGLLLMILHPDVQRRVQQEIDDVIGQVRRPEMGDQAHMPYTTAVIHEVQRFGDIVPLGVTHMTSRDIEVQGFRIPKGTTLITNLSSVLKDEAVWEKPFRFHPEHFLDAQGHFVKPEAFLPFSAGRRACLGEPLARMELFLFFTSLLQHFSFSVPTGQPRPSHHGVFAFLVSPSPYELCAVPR

CYP3A4 = CYP3A4 (Homo sapiens, UniProt P08684); experiment: Inhibition of CYP3A4 (unknown origin) at 600 nM; format: ADME
Sequence of CYP3A4 (P08684 whole entry): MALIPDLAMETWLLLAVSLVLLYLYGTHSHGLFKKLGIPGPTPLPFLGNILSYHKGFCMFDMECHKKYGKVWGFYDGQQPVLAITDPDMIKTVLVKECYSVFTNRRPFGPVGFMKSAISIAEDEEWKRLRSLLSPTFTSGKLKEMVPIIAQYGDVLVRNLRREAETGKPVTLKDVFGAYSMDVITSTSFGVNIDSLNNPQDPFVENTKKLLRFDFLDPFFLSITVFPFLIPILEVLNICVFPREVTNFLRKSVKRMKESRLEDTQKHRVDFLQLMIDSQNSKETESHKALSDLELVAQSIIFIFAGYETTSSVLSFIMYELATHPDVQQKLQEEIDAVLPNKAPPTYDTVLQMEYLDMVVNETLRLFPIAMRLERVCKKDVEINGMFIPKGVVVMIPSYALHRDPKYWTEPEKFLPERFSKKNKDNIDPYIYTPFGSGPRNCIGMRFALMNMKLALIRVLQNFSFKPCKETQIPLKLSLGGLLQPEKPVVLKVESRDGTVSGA

CYP1A2 = molecular target: T2, CYP1A2 (Homo sapiens, UniProt P05177); experiment: Inhibition of CYP1A2 (unknown origin) at 600 nM; format: ADME
T2 sequence (P05177 whole entry): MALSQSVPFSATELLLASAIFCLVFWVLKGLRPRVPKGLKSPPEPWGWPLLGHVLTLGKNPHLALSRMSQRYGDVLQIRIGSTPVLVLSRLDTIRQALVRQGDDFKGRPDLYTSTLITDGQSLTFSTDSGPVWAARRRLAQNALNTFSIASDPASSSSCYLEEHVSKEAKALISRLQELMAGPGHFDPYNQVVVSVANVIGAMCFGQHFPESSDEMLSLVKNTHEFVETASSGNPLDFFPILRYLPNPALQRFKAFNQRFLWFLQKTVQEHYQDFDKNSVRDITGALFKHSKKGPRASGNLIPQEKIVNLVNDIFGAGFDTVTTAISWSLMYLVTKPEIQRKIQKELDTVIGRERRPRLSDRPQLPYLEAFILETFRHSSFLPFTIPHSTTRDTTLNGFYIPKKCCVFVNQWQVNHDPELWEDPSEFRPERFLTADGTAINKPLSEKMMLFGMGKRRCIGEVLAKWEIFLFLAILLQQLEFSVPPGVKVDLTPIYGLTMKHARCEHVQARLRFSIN

[8] = molecular target: Voltage-gated inwardly rectifying potassium channel KCNH2 (Homo sapiens, UniProt Q12809); experiment: Inhibition of human ERG channel up to 150 nM
Sequence of Voltage-gated inwardly rectifying potassium channel KCNH2 (Q12809 whole entry): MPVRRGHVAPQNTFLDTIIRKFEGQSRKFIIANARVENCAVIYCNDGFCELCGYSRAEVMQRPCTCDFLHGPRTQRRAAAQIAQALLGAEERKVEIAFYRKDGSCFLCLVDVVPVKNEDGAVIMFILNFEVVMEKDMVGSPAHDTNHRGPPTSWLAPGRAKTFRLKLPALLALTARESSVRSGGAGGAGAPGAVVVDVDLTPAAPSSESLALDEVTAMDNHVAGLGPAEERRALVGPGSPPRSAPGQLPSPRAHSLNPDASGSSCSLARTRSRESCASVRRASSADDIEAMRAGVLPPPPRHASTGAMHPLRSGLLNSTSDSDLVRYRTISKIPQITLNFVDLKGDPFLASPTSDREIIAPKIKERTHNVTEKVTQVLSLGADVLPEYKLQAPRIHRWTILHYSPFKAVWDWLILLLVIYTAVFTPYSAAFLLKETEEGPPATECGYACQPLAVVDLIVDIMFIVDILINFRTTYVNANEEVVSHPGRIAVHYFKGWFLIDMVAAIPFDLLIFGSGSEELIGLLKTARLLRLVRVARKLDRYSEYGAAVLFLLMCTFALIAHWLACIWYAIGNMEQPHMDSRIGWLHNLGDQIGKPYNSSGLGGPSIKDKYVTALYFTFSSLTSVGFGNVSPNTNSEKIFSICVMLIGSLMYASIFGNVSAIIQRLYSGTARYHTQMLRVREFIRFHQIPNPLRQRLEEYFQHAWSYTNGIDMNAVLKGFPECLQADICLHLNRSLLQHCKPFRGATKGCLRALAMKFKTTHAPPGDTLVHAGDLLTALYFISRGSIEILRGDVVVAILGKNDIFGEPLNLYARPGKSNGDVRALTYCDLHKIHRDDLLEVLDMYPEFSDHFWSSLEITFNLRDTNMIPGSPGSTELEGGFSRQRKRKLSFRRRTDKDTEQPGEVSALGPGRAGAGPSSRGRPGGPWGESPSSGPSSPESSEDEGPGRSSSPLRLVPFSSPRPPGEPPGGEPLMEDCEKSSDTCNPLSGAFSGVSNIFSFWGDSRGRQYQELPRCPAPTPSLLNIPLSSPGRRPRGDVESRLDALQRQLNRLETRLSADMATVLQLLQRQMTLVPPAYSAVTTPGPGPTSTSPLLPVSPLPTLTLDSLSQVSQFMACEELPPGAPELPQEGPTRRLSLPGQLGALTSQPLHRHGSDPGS

Salmonella typhimurium [9] = experiment: Genotoxicity in Salmonella typhimurium at 5000 ug/plate by AMES test in presence of metabolic activation; format: toxicity, organism-based; details: salmonella enterica subsp. enterica serovar typhimurium
Procedure, shortened: (§1)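 Exploratory (non-GLP) Ames assay, tested at up to 5000 μg/plate with and without a metabolic activation system.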

Salmonella typhimurium [10] = experiment: Genotoxicity in Salmonella typhimurium at 5000 ug/plate by AMES test in absence of metabolic activation; format: toxicity, organism-based; details: salmonella enterica subsp. enterica serovar typhimurium; procedure, shortened: as §1
Rattus norvegicus = experiment: Toxicity in rat assessed as respiratory irritation and systemic exposures up to 333 ug/kg dosed via inhalation during 7-day inhalation study; format: organism-based; details: in vivo, 0.333 mg/kg
[11] = molecular target: T1, Muscarinic acetylcholine receptor M3; experiment: Binding affinity to human muscarinic M3 receptor assessed as dissociation half life
Procedure, shortened: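 Kinetic radioligand dissociation study at the human M3 receptor, reported as dissociation half-life in minutes.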
Target sequence in this assay (P20309 whole entry, looked up): as the sequence (P20309 whole entry) above

Liver microsome = experiment: Drug metabolism in human liver microsomes assessed as metabolites; format: ADME
Cavia porcellus [12] = experiment: Bronchoprotection in male Duncan Hartley guinea pig bronchoconstriction einthoven model assessed as inhibition of methacholine-induced bronchoconstriction at 100 microg/ml, inhalation after 24 hrs by in vivo muscarinic acetylcholine receptor antagonist activity assay; format: functional; design: scale not given: the % may be the effect or the level left
Procedure, shortened: (§2)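 Einthoven bronchoprotection in guinea pigs, read as % bronchoprotection 24 h after inhaled dosing. The TFA salt was used in the initial experiments. For one compound, the edisylate salt was compared with the TFA form. Group sizes were n = 3–8.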

Cavia porcellus [13] = experiment: Bronchoprotection in male Duncan Hartley guinea pig bronchoconstriction einthoven model assessed as inhibition of methacholine-induced bronchoconstriction at 100 microg/ml, inhalation after 24 hrs by in vivo beta2 adrenergic receptor agonist activity assay; format: functional; design: scale not given: the % may be the effect or the level left; procedure, shortened: as §2
Cavia porcellus [14] = experiment: Bronchoprotection in male Duncan Hartley guinea pig bronchoconstriction einthoven model assessed as inhibition of methacholine-induced bronchoconstriction at 100 microg/ml, inhalation after 24 hrs by in vivo muscarinic antagonist and beta2 agonist activity assay; format: functional; design: scale not given: the % may be the effect or the level left; procedure, shortened: as §2
Cavia porcellus [15] = experiment: Bronchoprotection in male Duncan Hartley guinea pig bronchoconstriction einthoven model assessed as inhibition of methacholine-induced bronchoconstriction at 100 microg/ml, inhalation after 1.5 hrs by in vivo muscarinic acetylcholine receptor antagonist activity assay; format: functional; design: scale not given: the % may be the effect or the level left
Cavia porcellus [16] = experiment: Bronchoprotection in male Duncan Hartley guinea pig bronchoconstriction einthoven model assessed as inhibition of methacholine-induced bronchoconstriction at 100 microg/ml, inhalation after 1.5 hrs by in vivo beta2 adrenergic receptor agonist activity assay; format: functional; design: scale not given: the % may be the effect or the level left
Cavia porcellus [17] = experiment: Bronchoprotection in male Duncan Hartley guinea pig bronchoconstriction einthoven model assessed as inhibition of methacholine-induced bronchoconstriction at 100 microg/ml, inhalation after 1.5 hrs by in vivo muscarinic antagonist and beta2 agonist activity assay; format: functional; design: scale not given: the % may be the effect or the level left
Cavia porcellus [18] = organism: Cavia porcellus; experiment: Antisialagogue activity in guinea pig assessed as inhibition of pilocarpine-induced sialagogue response at 100 ug/ml, inhalation after 1.5 hrs; format: functional
Procedure, shortened: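 Guinea pigs were pretreated with test compound by inhalation. At 1.5 h post-dose they were challenged with pilocarpine. The sialagogue (salivation) response was recorded as % inhibition.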

Cavia porcellus [19] = organism: Cavia porcellus; experiment: Antagonist activity at muscarinic M3 receptor in guinea pig isolated trachea assessed as smooth muscle relaxation
Cavia porcellus [20] = organism: Cavia porcellus; experiment: Agonist activity at beta2 adrenergic receptor in guinea pig isolated trachea assessed as smooth muscle relaxation
Cavia porcellus [21] = organism: Cavia porcellus; experiment: Combined muscarinic antagonist and beta2 agonist activity in guinea pig isolated trachea assessed as smooth muscle relaxation

In the case of COc1cc(NC(=O)CCN2CCC(OC(=O)Nc3ccccc3-c3ccccc3)CC2)c(Cl)cc1CNC[C@H](O)c1ccc(O)c2[nH]c(=O)ccc12 [BATEFENTEROL], the pKi [1] was 8.70, the Papp [2] was < 0.4 ×10⁻⁶ cm/s and the half-life at 3 µM [3] was 11.3 min. The clearance [4] was 75.3 mL/min/kg, the Vd [5] was 0.32 L/kg and the half-life [6] was 10.8 min. The bioavailability [7] was < 0.45%, the inhibition at 0.6 µM (CYP2C9) was < 20% and the inhibition at 0.6 µM (CYP2C19) was < 20%. The inhibition at 0.6 µM (CYP2D6) was < 20%, the inhibition at 0.6 µM (CYP3A4) was < 20% and the inhibition at 0.6 µM (CYP1A2) was 25%. For the same molecule, the “inhibition (INH)” value [8] was “Not Active”, the Activity (Salmonella typhimurium [9]) was “Non-toxic” and the Activity (Salmonella typhimurium [10]) was “Non-toxic”. The Activity (Rattus norvegicus) was “Non-toxic”, the T1/2 [11] was 3 min and the Drug metabolism (Liver microsome) was “metabolite_notdetected”. For the same molecule, the Activity (Cavia porcellus [12]) was 48%, the Activity (Cavia porcellus [13]) was 47% and the Activity (Cavia porcellus [14]) was 77%. It also gave an Activity (Cavia porcellus [15]) of 75%, an Activity (Cavia porcellus [16]) of 73% and an Activity (Cavia porcellus [17]) of 92%. The “inhibition (INH)” value (Cavia porcellus [18]) was 4%, the pEC50 (Cavia porcellus [19]) was 7.30 and the pEC50 (Cavia porcellus [20]) was 7.60. For the same molecule, the pEC50 (Cavia porcellus [21]) was 8.00.
